Target: T1, Polyunsaturated fatty acid 5-lipoxygenase (Rattus norvegicus, UniProt P12527)
T1 sequence (P12527 whole entry): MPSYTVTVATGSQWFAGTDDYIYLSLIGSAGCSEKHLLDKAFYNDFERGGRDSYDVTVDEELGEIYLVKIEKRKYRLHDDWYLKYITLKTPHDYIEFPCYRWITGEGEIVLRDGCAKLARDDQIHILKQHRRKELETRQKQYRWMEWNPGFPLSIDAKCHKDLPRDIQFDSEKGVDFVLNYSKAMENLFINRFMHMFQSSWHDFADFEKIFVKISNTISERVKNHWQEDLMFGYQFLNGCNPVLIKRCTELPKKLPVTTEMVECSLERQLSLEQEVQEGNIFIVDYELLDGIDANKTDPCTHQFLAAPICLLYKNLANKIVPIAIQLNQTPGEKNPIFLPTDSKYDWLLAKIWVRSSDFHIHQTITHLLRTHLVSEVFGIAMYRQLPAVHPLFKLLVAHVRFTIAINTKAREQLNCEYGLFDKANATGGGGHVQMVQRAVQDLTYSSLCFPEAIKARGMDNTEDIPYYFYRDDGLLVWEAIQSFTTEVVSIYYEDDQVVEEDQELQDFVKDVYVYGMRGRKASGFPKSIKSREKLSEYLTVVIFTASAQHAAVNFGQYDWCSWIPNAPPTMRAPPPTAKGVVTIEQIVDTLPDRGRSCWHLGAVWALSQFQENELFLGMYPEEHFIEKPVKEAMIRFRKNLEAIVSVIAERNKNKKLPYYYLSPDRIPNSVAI
Experiment: Inhibitory activity against 5-lipoxygenase obtained from rat basophilic leukemia cells
Procedure, shortened: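 IC50 was determined against 5-LO in a broken RBL-1 cell assay, using a crude enzyme preparation from rat basophilic leukemia cells.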

For `Oc1oc(CCC#Cc2ccccc2CSc2ccccc2)c(O)c1O` [3,4-Dihydroxy-5-[4-(2-phenylsulfanylmethyl-phenyl)-but-3-ynyl]-5H-furan-2-one], the IC50 was 300 nM.

From BindingDB's records for doi:10.1021/jm970034q (Oxis International, 1998)
